17 compounds from ChEMBL document CHEMBL1154863 (J Nat Prod, 2010) can be followed below.

The structures appear in SMILES notation. Calls of active or inactive are those of the source.

Assay [1] addresses Neuronal acetylcholine receptor; alpha4/beta2 (Rattus norvegicus, UniProt P09483+P12390). The assay can be described thus: Displacement of [3H]epibatidine from alpha4beta2 nAChR in rat cerebral cortex after 4 hrs by scintillation counting. The class given is tissue-based. In outline: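 Rat cerebral cortex homogenate (3 mg wet weight, washed three times) in 50 mM Tris pH 7.4 with NaCl, KCl, CaCl2, MgCl2. 4 h at room temperature. Filtration onto polyethylenimine-soaked GF/B, scintillation counting. Ki from IC50 by Cheng-Prusoff.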

Assay [2] deals with Mus musculus. Nature of the assay: Inhibition of nicotine-induced antinociception in mouse assessed as reaction time taken to jump or lick paw at 100 ug/kg after 5 mins by hot plate test. The class given is functional.
The subject of assay [3] is Mus musculus. Nature of the assay: Inhibition of nicotine-induced antinociception in sc dosed mouse assessed as tail withdrawal latency after 5 mins by tail flick test. The class given is functional.
The target of assay [4] is Neuronal acetylcholine receptor subunit alpha-7 (Rattus norvegicus, UniProt Q05941). The assay can be described thus: Displacement of [3H]iodo-MLA from alpha7 nAChR in rat cerebral cortex after 2 hrs by scintillation counting. It counts as tissue-based. In outline: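 Washed rat cerebral cortex homogenate (3 mg wet weight) in Tris pH 7.4 buffer with salts. 2 h on ice. Nonspecific binding defined with 300 µM (−)-nicotine. Filtered onto BSA-soaked GF/B, then microplate scintillation counting.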

Assay [5] has as its system Mus musculus. The assay can be described thus: Effect on locomotory activity in sc dosed mouse assessed as change in spontaneous activity after 5 mins by photocell interruption readings. The class given is functional. An outline of the steps: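 Mice placed in photocell activity cages 5 min after s.c. saline or analogue. Beam interruptions recorded over the next 10 min and expressed as photocell interruption counts.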

For assay [6], the system named is Mus musculus. The assay can be described thus: Effect on rectal body temperature in sc dosed mouse assessed as change in temperature after 30 mins by inducible hypothermia test. The class given is functional. The note with it: 0.5 h. An outline of the steps: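 Rectal temperature measured in mice with a thermistor probe inserted 24 mm, read before and 30 min after s.c. saline or analogue. Change from pre-treatment value calculated for each mouse.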

Assay [7] relates to Mus musculus. The assay can be described thus: Antinociceptive activity in sc dosed mouse assessed as reaction time taken to jump or lick paw after 5 mins by hot plate test. It counts as functional. An outline of the steps:
(§1)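 Mice placed in a glass cylinder on a 55.0 °C hot plate. Two control latencies taken at least 10 min apart; normal latency 8–12 s. Jump or paw lick scored. Tested 5 min after s.c. injection, eight mice per dose. %MPE calculated against a 40 s maximum.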

Assay [8] relates to Mus musculus. Nature of the assay: Antinociceptive activity in sc dosed mouse after 5 mins by tail flick test. It counts as functional. In outline: (§2)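 Mice, tail-flick by the D'Amour–Smith method. Baseline latency 2–4 s, 10 s cutoff. Tested 5 min after s.c. injection. Response expressed as %MPE = (test−control)/(10−control)×100. 8–12 mice per dose, at least four doses per dose-response curve.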

The test system of assay [9] is Mus musculus. The assay can be described thus: Inhibition of nicotine-induced antinociception in sc dosed mouse assessed as reaction time taken to jump or lick paw after 5 mins by hot plate test. The class given is functional.
The subject of assay [10] is Mus musculus. The assay can be described thus: Inhibition of nicotine-induced antinociception in mouse assessed as reaction time taken to jump or lick paw at 200 ug/kg after 5 mins by hot plate test. The class given is functional.
Assay [11] relates to Mus musculus. Nature of the assay: Inhibition of nicotine-induced antinociception in mouse assessed as reaction time taken to jump or lick paw at 50 ug/kg after 5 mins by hot plate test. The class given is functional.
The species named for the next assay is Rattus norvegicus. Nature of the assay: Selectivity ratio of Ki for rat alpha7 nAChR to Ki for rat alpha4beta2 nAChR.
Assay [12] deals with Mus musculus. The assay can be described thus: Antinociceptive activity in mouse at 2 mg/kg, sc after 5 mins by tail flick test. The class given is functional. The note with it: route subcutaneous. In outline:
as §2

Assay [13] relates to Mus musculus. The assay can be described thus: Antinociceptive activity in mouse assessed as reaction time taken to jump or lick paw at 2 mg/kg, sc after 5 mins by hot plate test. The class given is functional. The note with it: route subcutaneous. An outline of the steps:
as §1

Assay [14] concerns Mus musculus. Nature of the assay: Inhibition of nicotine-induced antinociception in mouse assessed as reaction time taken to jump or lick paw at 10000 ug/kg after 5 mins by hot plate test. The class given is functional.
Setting [15] is: Mus musculus, Tail, sc, 5 min, read-out: ED50.

Chain of Neuronal acetylcholine receptor subunit alpha-7 (Q05941 whole entry): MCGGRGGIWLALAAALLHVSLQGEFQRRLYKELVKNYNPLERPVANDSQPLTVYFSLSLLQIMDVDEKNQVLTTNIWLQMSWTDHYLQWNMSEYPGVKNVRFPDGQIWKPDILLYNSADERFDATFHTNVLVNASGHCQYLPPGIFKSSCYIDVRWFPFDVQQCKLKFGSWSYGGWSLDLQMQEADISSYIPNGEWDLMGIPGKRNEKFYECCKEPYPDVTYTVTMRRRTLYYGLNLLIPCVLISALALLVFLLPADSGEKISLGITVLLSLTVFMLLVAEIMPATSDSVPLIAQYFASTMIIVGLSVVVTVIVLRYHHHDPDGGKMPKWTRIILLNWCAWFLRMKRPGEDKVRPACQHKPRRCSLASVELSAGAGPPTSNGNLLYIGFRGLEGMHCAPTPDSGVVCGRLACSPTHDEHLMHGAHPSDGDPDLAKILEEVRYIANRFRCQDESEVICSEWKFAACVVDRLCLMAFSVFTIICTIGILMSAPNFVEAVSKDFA
Chain of Neuronal acetylcholine receptor; alpha4/beta2 (P09483 whole entry): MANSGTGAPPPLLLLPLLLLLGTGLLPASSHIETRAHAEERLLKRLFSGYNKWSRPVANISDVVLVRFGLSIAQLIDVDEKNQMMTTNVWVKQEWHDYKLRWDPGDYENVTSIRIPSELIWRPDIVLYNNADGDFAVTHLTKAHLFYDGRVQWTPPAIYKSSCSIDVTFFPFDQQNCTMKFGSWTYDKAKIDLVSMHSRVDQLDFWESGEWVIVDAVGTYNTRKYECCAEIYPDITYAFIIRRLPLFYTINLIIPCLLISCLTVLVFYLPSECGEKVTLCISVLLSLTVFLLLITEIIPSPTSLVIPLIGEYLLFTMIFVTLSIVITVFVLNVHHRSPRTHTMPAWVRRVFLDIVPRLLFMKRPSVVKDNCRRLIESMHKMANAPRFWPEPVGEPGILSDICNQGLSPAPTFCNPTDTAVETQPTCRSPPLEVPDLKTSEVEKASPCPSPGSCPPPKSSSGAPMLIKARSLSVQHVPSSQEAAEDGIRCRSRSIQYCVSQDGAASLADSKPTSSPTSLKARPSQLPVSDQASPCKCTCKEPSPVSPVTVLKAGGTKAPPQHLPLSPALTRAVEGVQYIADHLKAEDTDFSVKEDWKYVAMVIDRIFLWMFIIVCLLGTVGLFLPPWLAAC
Chain of Neuronal acetylcholine receptor; alpha4/beta2 (P12390 whole entry): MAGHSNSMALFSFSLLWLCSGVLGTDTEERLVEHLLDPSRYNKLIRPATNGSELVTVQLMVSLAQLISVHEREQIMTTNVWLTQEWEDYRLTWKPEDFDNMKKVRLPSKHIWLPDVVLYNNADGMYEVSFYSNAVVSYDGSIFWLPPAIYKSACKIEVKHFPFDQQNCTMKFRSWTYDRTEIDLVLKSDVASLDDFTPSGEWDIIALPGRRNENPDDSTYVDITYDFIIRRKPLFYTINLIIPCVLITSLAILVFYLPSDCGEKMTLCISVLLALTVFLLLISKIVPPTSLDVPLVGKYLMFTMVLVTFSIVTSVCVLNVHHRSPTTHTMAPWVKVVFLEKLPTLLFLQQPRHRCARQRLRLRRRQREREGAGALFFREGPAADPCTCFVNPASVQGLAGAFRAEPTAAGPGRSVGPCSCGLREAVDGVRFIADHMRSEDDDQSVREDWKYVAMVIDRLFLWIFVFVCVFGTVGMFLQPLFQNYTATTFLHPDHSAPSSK

Regarding `Clc1ccc(-c2cc([C@H]3C[C@@H]4CC[C@H]3N4)cnc2Cl)cc1`, the inhibition constant (Ki) in [1] was 0.039 nM; in assay [4] it was 209 nM. Besides, the inhibition in vivo at 0.1 mg/kg in the assay with Mus musculus [2] was determined as 10%. In the assay on Mus musculus [3], the AD50 was found to be 0.001 mg/kg. Further, the ED50 in the assay with Mus musculus [5] was 0.53 mg/kg; with Mus musculus [6], 0.89 mg/kg; in the assay with Mus musculus [7] it was 2 mg/kg; with Mus musculus [8] (setting [15]), 2.6 mg/kg.

On to `Fc1cccc(-c2cc([C@H]3C[C@@H]4CC[C@H]3N4)cnc2Cl)c1`, for which the results for the Ki in assay [1] and in [4] were 0.012 nM and 250 nM, respectively. The AD50 in the assay with Mus musculus [3] stood at 0.0039 mg/kg; with Mus musculus [9], 0.086 mg/kg. The ED50 in the assay on Mus musculus [5] is 0.07 mg/kg; in the assay on Mus musculus [6] it was 0.19 mg/kg; with Mus musculus [7], 0.43 mg/kg; in the assay on Mus musculus [8] (setting [15]), 1 mg/kg.

Consider `COc1ccc(-c2cc([C@H]3C[C@@H]4CC[C@H]3N4)cnc2Cl)cc1`, for which the inhibition constant (Ki) was determined as 0.022 nM in [1] and 175 nM in assay [4]. Moreover, the inhibition in vivo at 0.2 mg/kg in the assay on Mus musculus [10] turned out to be 10%. Further, the AD50 in the assay on Mus musculus [3] is 0.01 mg/kg. For the same compound, the ED50 in the assay with Mus musculus [5] is 0.43 mg/kg; with Mus musculus [6], 0.79 mg/kg; with Mus musculus [7], 1.1 mg/kg; in the assay with Mus musculus [8] (setting [15]), 2.36 mg/kg.

Take `COc1cccc(-c2cc([C@H]3C[C@@H]4CC[C@H]3N4)cnc2Cl)c1`: the inhibition constant Ki in assay [1] is 0.019 nM; in assay [4], 558 nM. In the assay with Mus musculus [2], the inhibition in vivo at 0.1 mg/kg was 0%. Besides, the AD50 in the assay with Mus musculus [3] was 0.029 mg/kg. The ED50 came out at 0.2 mg/kg in the assay with Mus musculus [5], 0.7 mg/kg in the assay with Mus musculus [6], 0.8 mg/kg in the assay on Mus musculus [7] and 0.7 mg/kg with Mus musculus [8] (setting [15]).

Turning to `O=[N+]([O-])c1ccc(-c2cc([C@H]3C[C@@H]4CC[C@H]3N4)cnc2Cl)cc1`, the inhibition constant (Ki) was determined as 0.015 nM in assay [1] and 250 nM in assay [4]. The AD50 in the assay on Mus musculus [3] is 0.007 mg/kg. Further, the ED50 was found to be 0.24 mg/kg in the assay on Mus musculus [5], 0.23 mg/kg with Mus musculus [6], 0.38 mg/kg in the assay on Mus musculus [7] and 0.46 mg/kg in the assay with Mus musculus [8] (setting [15]). Further, the inhibition in vivo at 0.05 mg/kg in the assay on Mus musculus [11] was found to be 17%.

Turning to `Clc1cccc(-c2cc([C@H]3C[C@@H]4CC[C@H]3N4)cnc2Cl)c1`, the inhibition constant (Ki) in assay [1] was found to be 0.013 nM; in assay [4], 30.5 nM. Further, the results for the AD50 in the assay on Mus musculus [3] and with Mus musculus [9] were 0.0022 mg/kg and 0.08 mg/kg, respectively. Moreover, the Ratio Ki in the assay filed under Rattus norvegicus is 2000. Also, the ED50 is 0.06 mg/kg in the assay with Mus musculus [5], 0.38 mg/kg with Mus musculus [6], 4.2 mg/kg in the assay on Mus musculus [7] and 3.4 mg/kg in the assay with Mus musculus [8] (setting [15]).

As for `Fc1ccc(-c2cc([C@H]3C[C@@H]4CC[C@H]3N4)cnc2Cl)cc1`, the Ki was 0.017 nM in [1] and 309 nM in assay [4]. For the same compound, the inhibition in vivo at 0.1 mg/kg with Mus musculus [2] was found to be 30%. Also, the AD50 in the assay on Mus musculus [3] was determined as 0.0005 mg/kg. Moreover, the ED50 in the assay on Mus musculus [5] was determined as 0.33 mg/kg; with Mus musculus [6], 0.33 mg/kg; with Mus musculus [7], 1.27 mg/kg; in the assay on Mus musculus [8] (setting [15]) it was 2.48 mg/kg.

On to `Clc1ccc([C@@H]2C[C@H]3CC[C@@H]2N3)cn1` (stereo in doubt; (+)-1) [(+)-EPIBATIDINE], for which the median effective dose (ED50) with Mus musculus [5] is 0.001 mg/kg; with Mus musculus [6], 0.004 mg/kg; in the assay on Mus musculus [7] it was 0.004 mg/kg; in the assay on Mus musculus [8] (setting [15]), 0.0061 mg/kg.

Regarding `O=[N+]([O-])c1cccc(-c2cc([C@H]3C[C@@H]4CC[C@H]3N4)cnc2Cl)c1`, the Ki in assay [1] worked out at 0.008 nM; in assay [4] it was 229 nM. The AD50 came to 0.00025 mg/kg with Mus musculus [3] and 0.18 mg/kg in the assay with Mus musculus [9]. In addition, the ED50 in the assay with Mus musculus [5] was 0.9 mg/kg; in the assay on Mus musculus [6], 1.4 mg/kg; in the assay on Mus musculus [7] it was 3.2 mg/kg; in the assay on Mus musculus [8] (setting [15]), 4.6 mg/kg.

On to `Clc1ccc([C@@H]2C[C@H]3CC[C@@H]2N3)cn1` (stereo in doubt; (-)-1) [(+)-EPIBATIDINE], for which the ED50 with Mus musculus [8] was 0.0066 mg/kg.

Regarding `c1cnc2cc3c(cc2n1)[C@@H]1CNC[C@H]3C1`, the outcome in the assay on Mus musculus [7] and in the assay with Mus musculus [8] was inactive.

As for `CN(C)c1cccc(-c2cc([C@H]3C[C@@H]4CC[C@H]3N4)cnc2Cl)c1`, the figures for the Ki in assay [1] and in assay [4] were 0.009 nM and 1100 nM, respectively. Moreover, the Activity in the assay with Mus musculus [12] and in the assay on Mus musculus [13] was 0% each time. The figures for the AD50 in the assay with Mus musculus [3] and in the assay on Mus musculus [9] were 0.02 mg/kg and 0.56 mg/kg, respectively. In the assay on Mus musculus [6], the median effective dose (ED50) was 3.3 mg/kg.

For the compound `Nc1cccc(-c2cc([C@H]3C[C@@H]4CC[C@H]3N4)cnc2Cl)c1`, the values for the inhibition constant Ki in assay [1] and in [4] were 0.017 nM and 256 nM, respectively. Moreover, the AD50 was 0.00014 mg/kg in the assay with Mus musculus [3] and 0.026 mg/kg with Mus musculus [9]. Besides, the ED50 with Mus musculus [5] worked out at 0.03 mg/kg; in the assay on Mus musculus [6], 0.31 mg/kg; with Mus musculus [7] it was 0.3 mg/kg; in the assay on Mus musculus [8] (setting [15]) it was 0.34 mg/kg.

On to `CN1CCC[C@H]1c1cccnc1` [NICOTINE], for which the 50% effective dose (ED50) in the assay on Mus musculus [5] was 0.5 mg/kg; in the assay with Mus musculus [6] it was 1 mg/kg; in the assay on Mus musculus [7], 0.65 mg/kg; in the assay with Mus musculus [8] (setting [15]) it was 1.3 mg/kg.

Consider `Clc1ncc([C@H]2C[C@@H]3CC[C@H]2N3)cc1-c1cccc(Br)c1`, for which the inhibitory constant (Ki) in assay [1] came to 0.016 nM; in assay [4] it was 85 nM. In addition, the values for the AD50 in the assay with Mus musculus [3] and with Mus musculus [9] were 0.01 mg/kg and 0.22 mg/kg, respectively. For the same compound, the ED50 was 0.11 mg/kg with Mus musculus [5], 0.67 mg/kg in the assay with Mus musculus [6], 2.2 mg/kg in the assay on Mus musculus [7] and 0.54 mg/kg in the assay with Mus musculus [8] (setting [15]).

Turning to `Clc1ncc([C@H]2C[C@@H]3CC[C@H]2N3)cc1-c1ccccc1`, the Ki amounted to 0.021 nM in [1] and 260 nM in [4]. The AD50 with Mus musculus [3] came out at 0.28 mg/kg. Also, the 50% effective dose (ED50) in the assay with Mus musculus [5] was 0.35 mg/kg; in the assay on Mus musculus [6], 0.4 mg/kg; with Mus musculus [7] it was 1 mg/kg; with Mus musculus [8] (setting [15]), 0.7 mg/kg. Also, the inhibition in vivo at 10 mg/kg in the assay on Mus musculus [14] was determined as 30%.

Take `Nc1ccc(-c2cc([C@H]3C[C@@H]4CC[C@H]3N4)cnc2Cl)cc1`: the Ki stood at 0.034 nM in assay [1] and 234 nM in [4]. Also, in the assay on Mus musculus [2], the inhibition in vivo at 0.1 mg/kg amounted to 0%. The AD50 in the assay on Mus musculus [3] was determined as 0.006 mg/kg. Besides, the median effective dose (ED50) in the assay on Mus musculus [5] stood at 0.52 mg/kg; in the assay with Mus musculus [6], 1.1 mg/kg; in the assay on Mus musculus [7] it was 4.5 mg/kg; in the assay on Mus musculus [8] (setting [15]), 5 mg/kg.
